Assay results: article PMC12418302 (Journal of Natural Products, 2025)

Assays:
zebrafish = conditions: in vivo; cited from earlier work
α-chymotrypsin = α-chymotrypsin (Bos taurus, UniProt P00766); assay: Chymotrypsin inhibition assay; type: biochemical
Method in brief: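 α-Chymotrypsin, added as a 10 U/mL solution in kit assay buffer, was preincubated with test compound from a DMSO dilution series (10 μM to 1 nM) for 15 min at room temperature. A reference micropeptin served as positive control. A working reagent of 1% substrate in assay buffer was added, and fluorescence (ex/em 485/530 nm) was read every 30 s for 30 min. IC50 was calculated from the data.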

[1] = target: T1, human neutrophil elastase (Homo sapiens, UniProt P08246); assay: Neutrophil elastase inhibition assay; type: biochemical; conditions: dilution series 10 μM to 1 nM; general statement covering both protease assays
T1 sequence (P08246 30-267): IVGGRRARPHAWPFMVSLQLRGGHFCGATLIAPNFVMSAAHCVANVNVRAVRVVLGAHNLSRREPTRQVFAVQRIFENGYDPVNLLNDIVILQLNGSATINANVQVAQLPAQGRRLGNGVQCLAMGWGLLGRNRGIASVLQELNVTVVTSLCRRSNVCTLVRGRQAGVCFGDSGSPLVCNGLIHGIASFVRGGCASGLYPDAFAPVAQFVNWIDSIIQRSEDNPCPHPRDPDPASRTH

chymotrypsin = conditions: read-out: IC50, chymotrypsin inhibition; literature value; cited from earlier work

CCCCCC(=O)N[C@@H](CC(=O)O)C(=O)N[C@H]1C(=O)N[C@@H](CCCN=C(N)N)C(=O)NC2CCC(O)N(C2=O)[C@@H]([C@H](C)CC)C(=O)N(C)[C@@H](Cc2ccc(O)cc2)C(=O)N[C@@H]([C@@H](C)CC)C(=O)O[C@@H]1C (some centres unmarked) [micropeptin K139]
share of the overall mortality attributed to the compound (zebrafish): 52%

Micropeptin 982 (L-Ser) [Compound 2]
chymotrypsin inhibitory activity (in words) (α-chymotrypsin; dilution series 10 μM to 1 nM): no inhibition was observed | inhibitory activity (in words), neutrophil elastase [1]: lacked any inhibitory activity

Micropeptin 996 (D-Gln) [Compound 4]
chymotrypsin inhibition (in words) (α-chymotrypsin; up to a concentration of 10 μM): not active

Microviridin 1777
IC50 (chymotrypsin): 0.1 µM
